Screens as filed in PubChem.
Compounds with a hit are over-represented: about 3.7% of the library has one in this group of screens.
ERAP1 HTS inh: human ERAP1 aminopeptidase inhibitors, primary screen, biochemical, single point, plate reader; recombinant ERAP1, Leu-AMC fluorescence, 60 min; inhibition, % at 10.7 µM; 340,000 compounds, 0.15% hits; AID 652197, 2013;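 active means mean replicate inhibition of at least 30%, or all replicates individually reaching that 30% level; inactive means mean below 30% and not every replicate reaching it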;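 further: 0% = neutral control wells and 100% = L-leucinethiol positive control wells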
Target sequence (Q9NZ08 whole entry, looked up): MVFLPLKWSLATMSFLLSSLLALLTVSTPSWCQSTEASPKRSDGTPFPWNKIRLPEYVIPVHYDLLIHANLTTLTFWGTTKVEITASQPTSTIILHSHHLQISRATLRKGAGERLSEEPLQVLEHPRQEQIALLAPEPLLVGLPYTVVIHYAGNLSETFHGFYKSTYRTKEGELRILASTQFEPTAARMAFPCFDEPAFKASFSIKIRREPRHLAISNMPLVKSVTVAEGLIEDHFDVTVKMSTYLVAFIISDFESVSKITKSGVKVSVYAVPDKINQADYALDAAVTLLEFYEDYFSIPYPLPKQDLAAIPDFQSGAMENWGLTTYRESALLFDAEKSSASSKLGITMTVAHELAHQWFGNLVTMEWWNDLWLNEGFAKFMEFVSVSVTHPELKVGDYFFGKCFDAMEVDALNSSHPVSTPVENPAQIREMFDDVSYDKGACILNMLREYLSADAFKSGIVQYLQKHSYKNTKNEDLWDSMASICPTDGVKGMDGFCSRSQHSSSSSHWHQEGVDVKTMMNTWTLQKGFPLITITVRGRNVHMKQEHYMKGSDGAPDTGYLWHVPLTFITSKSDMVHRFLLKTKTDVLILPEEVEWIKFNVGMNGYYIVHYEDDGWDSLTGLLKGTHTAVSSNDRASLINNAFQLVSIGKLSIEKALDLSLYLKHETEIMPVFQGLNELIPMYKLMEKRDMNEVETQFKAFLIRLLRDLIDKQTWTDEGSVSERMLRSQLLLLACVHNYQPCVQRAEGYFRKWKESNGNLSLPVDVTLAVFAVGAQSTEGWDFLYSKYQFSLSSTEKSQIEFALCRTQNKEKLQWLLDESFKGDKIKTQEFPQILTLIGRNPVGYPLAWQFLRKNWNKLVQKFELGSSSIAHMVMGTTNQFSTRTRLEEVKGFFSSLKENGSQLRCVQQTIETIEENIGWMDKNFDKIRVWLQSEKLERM
DENV2 CPE: inhibitors of DENV2 cytopathic effect, primary screen, cell-based, plate reader, single concentration. DENV2-infected cells, cytopathic effect rescue. CPE inhibition, % at 9.99 µM. 350,000 compounds, 1.7% hits. AID 651640, 2012; in the data active means CPE inhibition above about 20%, passing the limit was not always enough; tested in BHK-21 cells;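 further: 0% = median of neutral control wells and 100% = median of positive control wells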
FGF22 binding: binders of human FGF22 protein, primary screen, FGF22 synaptogenesis inhibitor project, biophysical, thermal shift, single point. Fibroblast growth factor 22 (Homo sapiens), Q9HCT0. recombinant FGF22 thermal shift, SYPRO orange fluorescence; percent of sucrose octasulfate shift, DMSO zero. activity (Tm shift, normalised), % at 9.99 µM. 340,000 compounds, 1.5% hits. AID 651658, 2012;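 active means mean Tm shift, scaled 0 neutral to 100 positive control, at about 1.3% or above, every replicate too, limit read from the data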
E-selectin induc: E-selectin induction in HUVECs, primary screen, imaging, HUVEC, immunofluorescence imaging, single point; normalized: neutral wells 0, TNF-alpha wells 100; activation, % at 7.58 µM; 260,000 compounds, 0.37% hits; P16581;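 active means mean E-selectin-positive cell signal at least 10% of the positive control, reached in at least 60% of replicates, without over 20% cell loss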
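Read-out basis: % PE-positive cells; Test system: HUVEC primary endothelial cells; Technique: immunofluorescence imaging; Dosing: single-point compound dose.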
CFTR F508del cor: F508del CFTR correction, initial screen, CFBE line, single point; CFBE cells, YFP halide quenching; stimulated with forskolin plus potentiator P3; % fluorescence drop versus neutral controls; activity (quench increase), % at 7.58 µM; 350,000 compounds, 0.36% hits;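 active means mean added fluorescence quench of at least 8% versus neutral control, with both replicates also reaching 8%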;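 further: cells transiently co-express mutant CFTR-F508del with the halide-sensitive YFP; corrector assay measuring rescue of mutant channel to the surface after 24 h compound exposure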
Starred values were filed as active, the others as inactive; ! = not confirmed by another sample.

O=S(=O)(Nc1ccc(F)cc1Cl)c1ccc(-c2cnc(C3CC3)o2)cc1 was read as ERAP1 HTS inh 1, DENV2 CPE -6, FGF22 binding 0 and CFTR F508del cor 14*.
`COc1cccc(NC(=O)Nc2ccc3c(c2)C(=O)N(C)C[C@H](OC)[C@H](C)CN(C)[C@H](C)CO3)c1` gave ERAP1 HTS inh -3, DENV2 CPE -9, FGF22 binding 0, E-selectin induc 0 and CFTR F508del cor 1.
O=C(CN1CCc2ccccc2C1)NC1CCCC1 was read as ERAP1 HTS inh -2, DENV2 CPE -1, FGF22 binding 43*, E-selectin induc 1 and CFTR F508del cor 0.
For Cc1noc(C)c1S(=O)(=O)Nc1ccc2c(c1)C(=O)N([C@H](C)CO)C[C@@H](C)[C@H](CN(C)C(=O)Nc1ccccc1)OCCCC[C@@H](C)O2 the results were ERAP1 HTS inh 2, DENV2 CPE 2, FGF22 binding 0, E-selectin induc 0 and CFTR F508del cor 2.
Screening O=S(=O)(O)c1ccc(NN=Cc2ccccc2O)cc1 returned ERAP1 HTS inh 4, DENV2 CPE 11, FGF22 binding 44*, E-selectin induc 1 and CFTR F508del cor -1.
`C[C@@H]1CN([C@H](C)CO)C(=O)c2cccc(NC(=O)Nc3ccc(F)cc3)c2O[C@H]1CN(C)Cc1ccc(C(=O)Nc2ccccc2N)cc1` gave ERAP1 HTS inh -1, DENV2 CPE 0, FGF22 binding 0, E-selectin induc -1 and CFTR F508del cor 0.
`Cc1cc(C)n(-c2ccc(NC(=O)C3CCCCN3C(=O)c3occc3C)cc2)n1` (configuration not stated) gave ERAP1 HTS inh -3, DENV2 CPE 14, FGF22 binding 40, E-selectin induc 6 and CFTR F508del cor -6.
`COc1ccc2c3c([nH]c2c1)[C@@H](CO)N(C(=O)Nc1ccc(F)cc1)CC31CCN(S(=O)(=O)c2ccccc2)CC1` gave DENV2 CPE 71*, E-selectin induc -1 and CFTR F508del cor 5.
`Cc1ccc(CNC(=O)C(CC(C)C)OC(=O)c2ccco2)cc1` (configuration not stated) gave ERAP1 HTS inh 3, DENV2 CPE 30*, FGF22 binding 0, E-selectin induc 0 and CFTR F508del cor 0.
Screening C[C@H]1CN([C@@H](C)CO)C(=O)c2cc(NC(=O)Nc3ccc4c(c3)OCO4)ccc2O[C@H]1CN(C)S(=O)(=O)c1ccc(Cl)cc1 returned ERAP1 HTS inh 0, DENV2 CPE -5, FGF22 binding 0, E-selectin induc 0 and CFTR F508del cor 4.
C[C@H]1CN([C@@H](C)CO)C(=O)Cc2cc(NC(=O)Nc3cccc4ccccc34)ccc2O[C@@H]1CN(C)Cc1ccc(C(=O)Nc2ccccc2N)cc1 was read as ERAP1 HTS inh 0, DENV2 CPE 38*, FGF22 binding 0, E-selectin induc 13 and CFTR F508del cor -1.
CC=Cc1ccc2n(c1=O)C[C@H]1[C@H](CO)[C@@H](C(=O)NCc3ccccc3)N(C)[C@@H]21 (mixture of isomers) was read as ERAP1 HTS inh 0, DENV2 CPE 4, FGF22 binding 17*, E-selectin induc 0 and CFTR F508del cor 0.
For C[C@@H]1CN([C@@H](C)CO)C(=O)Cc2cc(NC(=O)CCC(F)(F)F)ccc2O[C@@H]1CN(C)CC1CC1 the results were ERAP1 HTS inh 3, DENV2 CPE 42*, FGF22 binding -1, E-selectin induc 0 and CFTR F508del cor -1.
Screening COc1ccc(C(c2sc3ncnn3c2O)N2CC(C)OC(C)C2)cc1OC (configuration not stated) returned ERAP1 HTS inh 3, DENV2 CPE 75*, FGF22 binding 0 and CFTR F508del cor 2.
`O=C(N[C@H]1C[C@@H]2O[C@@H](CO)CC[C@@H]2O[C@@H]1CCc1ccc(C#CC2CC2)cc1)c1cccc(F)c1` gave ERAP1 HTS inh -1, DENV2 CPE 7 and CFTR F508del cor -3.
For C[C@@H]1CN([C@@H](C)CO)C(=O)c2cc(NC(=O)Nc3ccccc3)ccc2O[C@@H](C)CCCCO[C@@H]1CN(C)C the results were ERAP1 HTS inh 1, DENV2 CPE 1, FGF22 binding 0, E-selectin induc 0 and CFTR F508del cor 2.
`C[C@H]1CN([C@@H](C)CO)C(=O)c2cccc(NC(=O)Nc3ccc(F)cc3)c2O[C@@H]1CN(C)C(=O)NC1CCCCC1` gave ERAP1 HTS inh 1, DENV2 CPE 14, FGF22 binding -1, E-selectin induc 69* and CFTR F508del cor 2.
CC(C)CC#Cc1cnc2c(c1)C(=O)N([C@@H](C)CO)C[C@@H](C)[C@H](CN(C)Cc1ccccc1F)O2 was read as ERAP1 HTS inh -1, DENV2 CPE -9, FGF22 binding 1, E-selectin induc 1 and CFTR F508del cor -2.
O=C(Nc1ccccc1F)N[C@@H]1CC[C@@H](CCNC(=O)C2CCCC2)O[C@H]1CO was read as ERAP1 HTS inh 2, DENV2 CPE 39*, FGF22 binding 0, E-selectin induc 0 and CFTR F508del cor 2.
For CN(C)C(=O)c1ccc(-c2ccc3c(c2)[C@@H]2[C@@H](CCN2C(=O)C2CCCC2)[C@@H](CO)N3C)cc1 the results were ERAP1 HTS inh 2, DENV2 CPE 65*, FGF22 binding 0, E-selectin induc 0 and CFTR F508del cor 0.
CCCC#Cc1ccc([C@@H]2[C@@H](CO)N3C(=O)CN(C(=O)NC4CCCC4)C[C@@H]23)cc1 was read as DENV2 CPE 12, E-selectin induc 0 and CFTR F508del cor 2.
Screening COc1ccc(NC(=O)Nc2ccc3c(c2)CC(=O)N([C@H](C)CO)C[C@H](C)[C@@H](CN(C)S(=O)(=O)c2cn(C)cn2)O3)cc1 returned ERAP1 HTS inh 1, DENV2 CPE 22*, FGF22 binding 0 and CFTR F508del cor 0.
O=C1c2cc([N+](=O)[O-])ccc2-c2ncccc21 was read as DENV2 CPE 51*, FGF22 binding 0 and CFTR F508del cor -1.
For C[C@H]1CN([C@@H](C)CO)C(=O)c2cccc(NS(=O)(=O)c3ccc(F)cc3)c2O[C@H]1CN(C)Cc1ccc(Oc2ccccc2)cc1 the results were E-selectin induc 1 and CFTR F508del cor inconclusive.
Screening O=C(C[C@@H]1CC[C@H]2[C@@H](COC[C@@H](O)CN2C(=O)c2ccncc2)O1)NC1Cc2ccccc2C1 returned ERAP1 HTS inh 3, DENV2 CPE -1, FGF22 binding -1, E-selectin induc 0 and CFTR F508del cor -1.
For Cc1ccc(S(=O)(=O)N(C)C[C@H]2Oc3ccc(NC(=O)c4ccncc4)cc3C(=O)N([C@H](C)CO)C[C@H]2C)cc1 the results were ERAP1 HTS inh 0, DENV2 CPE 42*, FGF22 binding 0, E-selectin induc 3 and CFTR F508del cor 1.
Screening C[C@@H]1CN([C@@H](C)CO)C(=O)Cc2cc(NC(=O)CCC(F)(F)F)ccc2O[C@H]1CN(C)CC1CC1 returned ERAP1 HTS inh -2, DENV2 CPE 2, FGF22 binding 0, E-selectin induc 0 and CFTR F508del cor 0.
Screening C[C@H](CO)N1C[C@H](C)[C@@H](CN(C)Cc2ccccc2)Oc2c(NC(=O)C3CC3)cccc2C1=O returned ERAP1 HTS inh 1, DENV2 CPE 14, FGF22 binding 0, E-selectin induc 102*! and CFTR F508del cor 0.
`C[C@H](CO)N1C[C@H](C)[C@H](CN(C)C(=O)Nc2ccccc2)OCCCC[C@H](C)Oc2ccc(NS(C)(=O)=O)cc2C1=O` gave ERAP1 HTS inh 1, DENV2 CPE 10, FGF22 binding 0, E-selectin induc 0 and CFTR F508del cor 0.
